Results: ChEMBL document CHEMBL5131497, “Design, Synthesis, and Characterization of TNP-2198, a Dual-Targeted Rifamycin-Nitroimidazole Conjugate with Potent Activity against Microaerophilic and Anaerobic Bacterial Pathogens” (J Med Chem, 2022)
≈ marks a conversion by molar mass, not a printed value.

How the values were obtained:
Type in all cases: functional
Clostridioides difficile [1] = assay: Antibacterial activity against Clostridioides difficile ATCC 9689
Helicobacter pylori [2] = assay: Antibacterial activity against Helicobacter pylori ATCC 700392
Method in brief: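 Agar dilution per CLSI. Wild-type H. pylori ATCC 700392 (CB1531). Drugs prepared from 100× stocks as 2-fold dilutions in Mueller–Hinton agar with aged (≥2 weeks) sheep blood (5% v/v). Combinations were at 1:1 molar ratio. MIC read after 5 days at 35 °C under microaerobic atmosphere from a campylobacter gas-generating system.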

Staphylococcus aureus = assay: Antibacterial activity against Staphylococcus aureus ATCC 29213
Clostridioides difficile [3] = assay: Antibacterial activity against Clostridioides difficile BAA 1382
Clostridioides difficile [4] = assay: Antibacterial activity against rifampicin-resistant Clostridioides difficile harboring rpoBQ489K mutant
Helicobacter pylori [5] = assay: Antibacterial activity against rifampicin resistant Helicobacter pylori harboring rpoBL525I/D530N mutant
Helicobacter pylori [6] = assay: Antibacterial activity against metronidazole/rifampicin-resistant Helicobacter pylori CB1893 harboring rpoBL525I/D530N/rdxAR16S mutant measured after 5 days by agar dilution method; conditions: CB1893, 120 h, time 5 day
Method in brief: (§1)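 Agar dilution per CLSI. Wild-type ATCC 700392 (CB1531) and its derivatives carry defined resistance determinants. Drugs, alone or in 1:1 molar mixtures, were diluted 2-fold from 100× stocks into Mueller–Hinton agar with aged (≥2 weeks) sheep blood (5% v/v). MIC read after 5 days at 35 °C under microaerobic conditions from a campylobacter gas-generating system.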

Helicobacter pylori [7] = assay: Antibacterial activity against rifampicin-resistant Helicobacter pylori CB1903 harboring rpoBD530V mutant at 1:1 compound to metronidazole molar ratio measured after 5 days in presence of metronidazole by agar dilution method; conditions: CB1903, 120 h, time 5 day; method in brief: as §1
Helicobacter pylori [8] = assay: Antibacterial activity against rifampicin-resistant Helicobacter pylori CB1902 harboring rpoBV149F mutant at 1:1 compound to metronidazole molar ratio measured after 5 days in presence of metronidazole by agar dilution method; conditions: CB1902, 120 h, time 5 day; method in brief: as §1
Helicobacter pylori [9] = assay: Antibacterial activity against rifampicin-resistant Helicobacter pylori CB1903 harboring rpoBD530V mutant measured after 5 days by agar dilution method; conditions: CB1903, 120 h, time 5 day; method in brief: as §1
Helicobacter pylori [10] = assay: Antibacterial activity against rifampicin-resistant Helicobacter pylori CB1614 harboring rpoBL525I/D530N at 1:1 compound to metronidazole molar ratio measured after 5 days in presence of metronidazole by agar dilution method; conditions: CB1614, 120 h, time 5 day; method in brief: as §1
Helicobacter pylori [11] = assay: Antibacterial activity against metronidazole/rifampicin-resistant Helicobacter pylori CB1893 harboring rpoBL525I/D530N/rdxAR16S mutant at 1:1 compound to metronidazole molar ratio measured after 5 days in presence of metronidazole by agar dilution method; conditions: CB1893, 120 h, time 5 day; method in brief: as §1
Helicobacter pylori [12] = assay: Antibacterial activity against metronidazole/rifampicin-resistant Helicobacter pylori CB1771 harboring rpoBL525I/D530N/rdxAE75stop mutant measured after 5 days by agar dilution method; conditions: CB1771, 120 h, time 5 day; method in brief: as §1
Helicobacter pylori [13] = assay: Antibacterial activity against rifampicin-resistant Helicobacter pylori CB1614 harboring rpoBL525I/D530N mutant measured after 5 days by agar dilution method; conditions: CB1614, 120 h, time 5 day; method in brief: as §1
Helicobacter pylori [14] = assay: Antibacterial activity against rifampicin-resistant Helicobacter pylori CB1902 harboring rpoBV149F mutant measured after 5 days by agar dilution method; conditions: CB1902, 120 h, time 5 day; method in brief: as §1
Helicobacter pylori [15] = assay: Antibacterial activity against metronidazole-resistant Helicobacter pylori CB1573 harboring rdxAR16S mutant at 1:1 compound to metronidazole molar ratio measured after 5 days in presence of metronidazole by agar dilution method; conditions: CB1573, 120 h, time 5 day; method in brief: as §1
Helicobacter pylori [16] = assay: Antibacterial activity against metronidazole/rifampicin-resistant Helicobacter pylori CB1771 harboring rpoBL525I/D530N/rdxAE75stop mutant at 1:1 compound to metronidazole molar ratio measured after 5 days in presence of metronidazole by agar dilution method; conditions: CB1771, 120 h, time 5 day; method in brief: as §1

SMILES	MIC (Clostridioides difficile [1]) [ng/mL]	MIC (Helicobacter pylori [2]) [µg/mL]	MIC (Staphylococcus aureus) [µg/mL]	also measured
CO[C@H]1/C=C/O[C@@]2(C)Oc3c(C)c(O)c4c(c3C2=O)C2=NC3(CCN(CC(=O)Nc5ncc([N+](=O)[O-])s5)CC3)NC2=C(NC(=O)/C(C)=C\C=C\[C@H](C)[C@H](O)[C@@H](C)[C@@H](O)[C@@H](C)[C@H](OC(C)=O)[C@@H]1C)C4=O	1 (≈ 0.00102 µM)	0.004 (≈ 0.0041 µM)		
CO[C@H]1/C=C/O[C@@]2(C)Oc3c(C)c(O)c4c(O)c(c(N5CCN(Cc6ccc(OCC7Cn8cc([N+](=O)[O-])nc8O7)cc6)CC5)c(O)c4c3C2=O)NC(=O)/C(C)=C\C=C\[C@H](C)[C@H](O)[C@@H](C)[C@@H](O)[C@@H](C)[C@H](OC(C)=O)[C@@H]1C (some centres not stated)		0.25 (≈ 0.237 µM)	< 0.004	
CO[C@H]1/C=C/O[C@@]2(C)Oc3c(C)c(O)c4c(O)c(c(N5CCN(Cc6ccc(CO[C@@H]7COc8nc([N+](=O)[O-])cn8C7)cc6)CC5)c(O)c4c3C2=O)NC(=O)/C(C)=C\C=C\[C@H](C)[C@H](O)[C@@H](C)[C@@H](O)[C@@H](C)[C@H](OC(C)=O)[C@@H]1C	8 (≈ 0.00748 µM)	0.5 (≈ 0.468 µM)	< 0.008	
CO[C@H]1/C=C/O[C@@]2(C)Oc3c(C)c(O)c4c(O)c(c(/C=N/N5CCN(CCn6c([N+](=O)[O-])cnc6C)CC5)c(O)c4c3C2=O)NC(=O)/C(C)=C\C=C\[C@H](C)[C@H](O)[C@@H](C)[C@@H](O)[C@@H](C)[C@H](OC(C)=O)[C@@H]1C	2 (≈ 0.00208 µM)	0.25 (≈ 0.26 µM)	0.03 (≈ 0.0312 µM)	MIC (Clostridioides difficile [3]): 0.5 ng/mL (≈ 0.00052 µM); MIC (Clostridioides difficile [4]): 2 µg/mL (≈ 2.08 µM); MIC (Helicobacter pylori [5]): 2 µg/mL (≈ 2.08 µM)
CO[C@H]1/C=C/O[C@@]2(C)Oc3c(C)c(O)c4c(=O)c(c5oc6cc(N7CCN(CC(C)C)CC7)cc(O)c6nc-5c4c3C2=O)NC(=O)/C(C)=C\C=C\[C@H](C)[C@H](O)[C@@H](C)[C@@H](O)[C@@H](C)[C@H](OC(C)=O)[C@@H]1C [RIFALAZIL]	1 (≈ 0.00106 µM)	0.002 (≈ 0.00213 µM)	0.004 (≈ 0.00425 µM)	
C[C@]1(COc2ccc(N3CCC(Oc4ccc(OC(F)(F)F)cc4)CC3)cc2)Cn2cc([N+](=O)[O-])nc2O1	> 16000	2 (≈ 3.74 µM)	> 32	
CO[C@H]1/C=C/O[C@@]2(C)Oc3c(C)c(O)c4c(c3C2=O)C2=NC3(CCN(CC5(C)Cn6cc([N+](=O)[O-])nc6O5)CC3)NC2=C(NC(=O)/C(C)=C\C=C\[C@H](C)[C@H](O)[C@@H](C)[C@@H](O)[C@@H](C)[C@H](OC(C)=O)[C@@H]1C)C4=O (some centres not stated)		0.03 (≈ 0.0309 µM)	0.03 (≈ 0.0309 µM)	
CO[C@H]1/C=C/O[C@@]2(C)Oc3c(C)c(O)c4c(O)c(c5c(nc6cc(C)ccn65)c4c3C2=O)NC(=O)/C(C)=C\C=C\[C@H](C)[C@H](O)[C@@H](C)[C@@H](O)[C@@H](C)[C@H](OC(C)=O)[C@@H]1C [RIFAXIMIN]	4 (≈ 0.00509 µM)	1 (≈ 1.27 µM)	0.06 (≈ 0.0763 µM)	
CO[C@H]1/C=C/O[C@@]2(C)Oc3c(C)c(O)c4c(O)c(c(N5CCN(CCn6c([N+](=O)[O-])cnc6C)CC5)c(O)c4c3C2=O)NC(=O)/C(C)=C\C=C\[C@H](C)[C@H](O)[C@@H](C)[C@@H](O)[C@@H](C)[C@H](OC(C)=O)[C@@H]1C	0.25 (≈ 0.000267 µM)	0.06 (≈ 0.0642 µM)	< 0.015	MIC (Clostridioides difficile [3]): 0.25 ng/mL (≈ 0.000267 µM)
CO[C@H]1/C=C/O[C@@]2(C)Oc3c(C)c(O)c4c(O)c(c5c(nc6ccc(CCC(=O)N7CCN(CCn8c([N+](=O)[O-])cnc8C)CC7)cn65)c4c3C2=O)NC(=O)/C(C)=C\C=C\[C@H](C)[C@H](O)[C@@H](C)[C@@H](O)[C@@H](C)[C@H](OC(C)=O)[C@@H]1C	4 (≈ 0.00376 µM)	1 (≈ 0.939 µM)		MIC (Clostridioides difficile [3]): 4 ng/mL (≈ 0.00376 µM); MIC (Clostridioides difficile [4]): 4 µg/mL (≈ 3.76 µM); MIC (Helicobacter pylori [5]): > 8 µg/mL
CO[C@H]1/C=C/O[C@@]2(C)Oc3c(C)c(O)c4c(c3C2=O)C2=NC3(CCN(CC(C)C)CC3)NC2=C(NC(=O)/C(C)=C\C=C\[C@H](C)[C@H](O)[C@@H](C)[C@@H](O)[C@@H](C)[C@H](OC(C)=O)[C@@H]1C)C4=O [RIFABUTIN]	0.1 (≈ 0.000118 µM)	0.001 (≈ 0.00118 µM)	0.03 (≈ 0.0354 µM)	MIC (Helicobacter pylori [6]): 16 µg/mL (≈ 18.9 µM); MIC (Helicobacter pylori [7]): 1 µg/mL; MIC (Helicobacter pylori [8]): 2 µg/mL; MIC (Helicobacter pylori [9]): 16 µg/mL (≈ 18.9 µM); MIC (Helicobacter pylori [10]): 2 µg/mL; MIC (Helicobacter pylori [11]): 16 µg/mL; MIC (Helicobacter pylori [12]): 16 µg/mL (≈ 18.9 µM); MIC (Helicobacter pylori [13]): 16 µg/mL (≈ 18.9 µM); MIC (Helicobacter pylori [14]): 16 µg/mL (≈ 18.9 µM); MIC (Helicobacter pylori [15]): ≤ 2 ng/mL; MIC (Helicobacter pylori [16]): 16 µg/mL
